Source: ChEMBL document CHEMBL1255247, “Induction of L1 and L2 beta-lactamases of Stenotrophomonas maltophilia” (2008)
In brackets after ≈: the same amount, converted by molar mass. Activity calls are given as the source filed them. The calls are words filed in the database; no cut-off is given here.

Key:
[1] = test system: Stenotrophomonas maltophilia; assay: Antibacterial activity against Stenotrophomonas maltophilia isolate KJ deficient in L2 beta lactamase gene at 50 ug/ml; assay type: functional, organism-based
[2] = test system: Stenotrophomonas maltophilia; assay: Ratio of induction of xylE gene expression in Stenotrophomonas maltophilia isolate KJ deficient in L1 beta lactamase gene to induction of xylE gene expression in Stenotrophomonas maltophilia isolate KJ deficient in L2 beta lactamase gene assessed as catechol 2,3-dioxygenase activity at 50 ug/ml; assay type: functional
[3] = test system: Stenotrophomonas maltophilia; assay: Antibacterial activity against Stenotrophomonas maltophilia isolate KJ by Etest; assay type: functional
[4] = test system: Stenotrophomonas maltophilia; assay: Antibacterial activity against Stenotrophomonas maltophilia isolate KJ deficient in L1 beta lactamase gene by Etest; assay type: functional
[5] = test system: Stenotrophomonas maltophilia; assay: Antibacterial activity against Stenotrophomonas maltophilia isolate KJ deficient in L1 beta lactamase gene at 50 ug/ml; assay type: functional, organism-based
[6] = test system: Stenotrophomonas maltophilia; assay: Antibacterial activity against Stenotrophomonas maltophilia isolate KJ deficient in L2 beta lactamase gene by Etest; assay type: functional
[7] = test system: Stenotrophomonas maltophilia; assay: Antibacterial activity against Stenotrophomonas maltophilia isolate KJ deficient in L1 beta lactamase gene at 16 ug/ml; assay type: functional, organism-based
[8] = test system: Stenotrophomonas maltophilia; assay: Ratio of induction of xylE gene expression in Stenotrophomonas maltophilia isolate KJ deficient in L1 beta lactamase gene to induction of xylE gene expression in Stenotrophomonas maltophilia isolate KJ deficient in L2 beta lactamase gene assessed as catechol 2,3-dioxygenase activity at 16 ug/ml; assay type: functional
[9] = test system: Stenotrophomonas maltophilia; assay: Antibacterial activity against Stenotrophomonas maltophilia isolate KJ deficient in L2 beta lactamase gene at 8 ug/ml; assay type: functional, organism-based
[10] = test system: Stenotrophomonas maltophilia; assay: Ratio of induction of xylE gene expression in Stenotrophomonas maltophilia isolate KJ deficient in L1 beta lactamase gene to induction of xylE gene expression in Stenotrophomonas maltophilia isolate KJ deficient in L2 beta lactamase gene assessed as catechol 2,3-dioxygenase activity at 8 ug/ml; assay type: functional
In short: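 xylE reporter (C23O) assay in L1- or L2-knockout mutants of strain KJ. Overnight cultures diluted to OD450 0.15 and grown 0.5 h at 37°C, then exposed to β-lactam inducer, by default for 2.5 h. C23O activity measured in intact cells with OD450 recorded. Specific activity is nmol substrate converted/min per A450 unit. At least three repeats.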

[11] = test system: Stenotrophomonas maltophilia; assay: Induction of xylE gene expression in Stenotrophomonas maltophilia isolate KJ deficient in L1 beta lactamase gene assessed maximum catechol 2,3-dioxygenase activity at 1 ug/ml; assay type: functional, organism-based
In short: (§1)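 xylE (catechol 2,3-dioxygenase) reporter induction in the L1 or L2 knockout of strain KJ. Overnight cultures were diluted to OD450 0.15 and grown 0.5 h at 37°C, then exposed to β-lactam inducer (default 50 μg/ml, 2.5 h). C23O activity was read in intact cells with OD450. 1 U = 1 nmol substrate/min; specific activity is U per A450 unit. Each experiment was run ≥3 times.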

[12] = test system: Stenotrophomonas maltophilia; assay: Induction of xylE gene expression in Stenotrophomonas maltophilia isolate KJ deficient in L2 beta lactamase gene assessed maximum catechol 2,3-dioxygenase activity at 50 ug/ml after 2.5 hrs; assay type: functional, organism-based; in short: as §1
[13] = test system: Stenotrophomonas maltophilia; assay: Induction of xylE gene expression in Stenotrophomonas maltophilia isolate KJ deficient in L1 beta lactamase gene assessed maximum catechol 2,3-dioxygenase activity at 50 ug/ml after 3 hrs; assay type: functional, organism-based; in short: as §1
[14] = test system: Stenotrophomonas maltophilia; assay: Induction of xylE gene expression in Stenotrophomonas maltophilia isolate KJ deficient in L2 beta lactamase gene assessed maximum catechol 2,3-dioxygenase activity at 1 ug/ml; assay type: functional, organism-based; in short: as §1

Which Activity [1] does the source give for CCN1CCN(C(=O)N[C@@H](C(=O)N[C@@H]2C(=O)N3[C@@H]2SC(C)(C)[C@@H]3C(=O)O)c2ccccc2)C(=O)C1=O [PIPERACILLIN] here?
The Activity was “inactive”.

And the Ratio [2]?
Its Ratio is 1.7.

And the MIC [3]?
Its MIC is 1020 mg/L (≈ 1980 µM).

What about the MIC [4] of the same compound?
The MIC was 256 mg/L (≈ 495 µM).

What about the Activity [5] of the same compound?
The Activity was “inactive”.

And the MIC [6]?
The MIC was 512 mg/L (≈ 989 µM).

For C[C@@H](O)[C@H]1C(=O)N2C(C(=O)O)=C(SCCNC=N)C[C@H]12 [IMIPENEM ANHYDROUS], which MIC [3] is on record?
Its MIC is greater than 32 mg/L.

And the MIC [4]?
The MIC was 8 mg/L (≈ 26.7 µM).

And the MIC [6]?
Its MIC is greater than 32 mg/L.

Which MIC [3] does the source give for CO/N=C(\C(=O)N[C@@H]1C(=O)N2C(C(=O)[O-])=C(C[N+]3(C)CCCC3)CS[C@H]12)c1csc(N)n1 [CEFEPIME] here?
The MIC was 64 mg/L (≈ 133 µM).

And the MIC [4]?
Its MIC is 64 mg/L (≈ 133 µM).

And the MIC [6]?
Its MIC is 4 mg/L (≈ 8.32 µM).

For CCN1CCN(C(=O)N[C@@H](C(=O)N[C@@H]2C(=O)N3C(C(=O)O)=C(CSc4nnnn4C)CS[C@H]23)c2ccc(O)cc2)C(=O)C1=O [CEFOPERAZONE], which Activity [7] is on record?
Its Activity is “Active”.

What about the Ratio [8] of the same compound?
The Ratio was 1.4.

And the MIC [3]?
The MIC was 128 mg/L (≈ 198 µM).

What about the MIC [4] of the same compound?
Its MIC is 32 mg/L (≈ 49.6 µM).

What about the MIC [6] of the same compound?
Its MIC is 64 mg/L (≈ 99.1 µM).

Which Activity [1] does the source give for CO/N=C(\C(=O)N[C@@H]1C(=O)N2C(C(=O)O)=C(COC(C)=O)CS[C@H]12)c1csc(N)n1 [CEFOTAXIME] here?
Its Activity is “inactive”.

And the Ratio [2]?
The Ratio was 3.2.

What about the MIC [3] of the same compound?
Its MIC is 256 mg/L (≈ 562 µM).

What about the MIC [4] of the same compound?
Its MIC is 128 mg/L (≈ 281 µM).

And the Activity [5]?
Its Activity is “inactive”.

What about the MIC [6] of the same compound?
Its MIC is 128 mg/L (≈ 281 µM).

Which Activity [9] does the source give for C[C@H]1[C@H](NC(=O)/C(=N\OC(C)(C)C(=O)O)c2csc(N)n2)C(=O)N1S(=O)(=O)O [AZTREONAM] here?
Its Activity is “Active”.

What about the MIC [3] of the same compound?
Its MIC is greater than 2050 mg/L.

And the MIC [4]?
The MIC was greater than 2050 mg/L.

What about the Ratio [10] of the same compound?
The Ratio was 7.9.

For C[C@@H](O)[C@H]1C(=O)N2C(C(=O)O)=C(S[C@@H]3CN[C@H](C(=O)N(C)C)C3)[C@H](C)[C@H]12 [MEROPENEM], which MIC [3] is on record?
Its MIC is greater than 32 mg/L.

And the MIC [4]?
The MIC was 0.5 mg/L (≈ 1.3 µM).

What about the MIC [6] of the same compound?
The MIC was greater than 32 mg/L.

What does the source list for CC1(C)S[C@@H]2[C@H](NC(=O)C(C(=O)O)c3ccccc3)C(=O)N2[C@H]1C(=O)O (some centres undefined) [CARBENICILLIN]?
Activity [1]: inactive; Ratio [2]: 3.4; MIC [3]: 1020 mg/L (≈ 2710 µM); MIC [4]: 1020 mg/L (≈ 2710 µM); Activity [5]: inactive; MIC [6]: 64 mg/L (≈ 169 µM)

Which results are given for CO/N=C(\C(=O)N[C@@H]1C(=O)N2C(C(=O)O)=C(COC(N)=O)CS[C@H]12)c1ccco1 [CEFUROXIME]?
Activity [1]: inactive; Ratio [2]: 2.4; Activity [11]: Active; Activity [12]: Active; MIC [3]: 2050 mg/L (≈ 4830 µM); MIC [4]: 1020 mg/L (≈ 2410 µM); Activity [5]: inactive; MIC [6]: 1020 mg/L (≈ 2410 µM); Activity [13]: Active; Activity [14]: Active

Which Activity [1] does the source give for CO/N=C(\C(=O)N[C@@H]1C(=O)N2C(C(=O)O)=C(CSc3nc(=O)c(O)nn3C)CS[C@H]12)c1csc(N)n1 [CEFTRIAXONE] here?
Its Activity is “inactive”.

And the Ratio [2]?
The Ratio was 5.5.

And the MIC [3]?
Its MIC is 256 mg/L (≈ 462 µM).

What about the MIC [4] of the same compound?
Its MIC is 128 mg/L (≈ 231 µM).

What about the Activity [5] of the same compound?
Its Activity is “inactive”.

And the MIC [6]?
Its MIC is 128 mg/L (≈ 231 µM).

How did the Activity [1] turn out when CO[C@@]1(NC(=O)Cc2cccs2)C(=O)N2C(C(=O)O)=C(COC(N)=O)CS[C@@H]21 [CEFOXITIN] was run?
The Activity was “inactive”.

And the Ratio [2]?
The Ratio was 0.2.

What about the MIC [3] of the same compound?
Its MIC is 1020 mg/L (≈ 2400 µM).

And the MIC [4]?
The MIC was 128 mg/L (≈ 299 µM).

And the Activity [5]?
Its Activity is “inactive”.

What about the MIC [6] of the same compound?
The MIC was 1020 mg/L (≈ 2400 µM).

How did the Activity [1] turn out when CC1(C)S[C@@H]2[C@H](NC(=O)[C@H](N)c3ccccc3)C(=O)N2[C@H]1C(=O)O [AMPICILLIN] was run?
Its Activity is “inactive”.

What about the Ratio [2] of the same compound?
The Ratio was 0.9.

What about the MIC [3] of the same compound?
Its MIC is greater than 2050 mg/L.

And the MIC [4]?
Its MIC is greater than 2050 mg/L.

And the Activity [5]?
Its Activity is “inactive”.

And the MIC [6]?
Its MIC is greater than 2050 mg/L.
